Results reported in ChEMBL document CHEMBL1157300, “(+)-N-Deoxymilitarinone A, a neuritogenic pyridone alkaloid from the insect pathogenic fungus Paecilomyces farinosus” (J Nat Prod, 2006).
Calls of active or inactive are those of the source. The calls are words filed in the database; no cut-off is given here.

Legend:
[1] = Cytotoxicity against human IMR32 cells assessed as cell viability at 100 uM by MTT assay relative to control; assay type: cell-based, IMR-32; conditions: read-out: Activity
Outline: (§1)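 IMR-32 cells grown in MEM/F12 with 10% fetal bovine serum; viability read by MTT assay in 96-well format. Test concentrations were 1, 10 and 100 µM, each tested six times.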

PC-12 [2] = experiment: Induction of neurite outgrowth in rat PC12 cells at 10 uM after 48 hrs; assay type: functional, cell-based
Outline: (§2)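 PC-12 cells plated on collagen at 1 × 10^5 cells/mL and cultured 4 h. Compound added from MeOH at 3.3, 10, 33 or 100 µM (0.3% MeOH final), in duplicate, then incubated 48 h. Positive control NGF 10 ng/mL; negative control 0.3% MeOH. Over 300 cells or aggregates per well in six random fields scored by phase-contrast microscopy for neurite outgrowth.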

PC-12 [3] = experiment: Induction of neurite outgrowth in rat PC12 cells at 33 uM after 48 hrs; assay type: functional; outline: as §2
PC-12 [4] = experiment: Neuritogenic activity in rat PC12 cells assessed as round shaped cells with no neurite outgrowth at 100 uM after 48 hrs; assay type: functional
Outline: (§3)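 PC-12 cells on collagen (1 × 10^5 cells/mL, 4 h pre-culture) treated in duplicate for 48 h, compound delivered in MeOH (0.3% final); NGF 10 ng/mL and 0.3% MeOH controls. By phase contrast, over 300 cells or aggregates per well in six random fields classed as round with no neurite, neurite ≤ cell body, or neurite ≥ twice cell diameter; given as % of cells.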

PC-12 [5] = experiment: Neuritogenic activity in rat PC12 cells assessed as neurite length twice the cell diameter or longer at 100 uM after 48 hrs; assay type: functional; outline: as §3
[6] = Cytotoxicity against human IMR32 cells assessed as cell viability at 1 uM by MTT assay relative to control; assay type: cell-based; conditions: imr-32, 1 µM; outline: as §1
[7] = Cytotoxicity against human IMR32 cells assessed as cell viability at 10 uM by MTT assay relative to control; assay type: cell-based; conditions: imr-32, 10 µM; outline: as §1
PC-12 [8] = experiment: Neuritogenic activity in rat PC12 cells assessed as round shaped cells with no neurite outgrowth at 33 uM after 48 hrs; assay type: functional; outline: as §3
PC-12 [9] = experiment: Induction of neurite outgrowth in rat PC12 cells at 3.3 uM after 48 hrs; assay type: functional, cell-based; outline: as §2
PC-12 [10] = experiment: Neuritogenic activity in rat PC12 cells assessed as neurite length equal or less than cell body at 33 uM after 48 hrs; assay type: functional; outline: as §3
PC-12 [11] = experiment: Induction of neurite outgrowth in rat PC12 cells at 100 uM after 48 hrs; assay type: functional; outline: as §2
PC-12 [12] = experiment: Neuritogenic activity in rat PC12 cells assessed as neurite length equal or less than cell body at 100 uM after 48 hrs; assay type: functional; outline: as §3

Structure (SMILES): CC[C@@H](C)C[C@@H](C)/C=C(C)/C=C/C=C/C(=O)c1c(O)c([C@]2(O)CC[C@@H](O)CC2)c[nH]c1=O [N-DEOXYMILITARINONE A]
- viability at 100 µM [1]: 22%
- Activity (PC-12 [2]): inactive
- Activity (PC-12 [3]): 12%
- Activity (PC-12 [4]): 49%
- Activity (PC-12 [5]): 21%
- Activity [6]: Not Active
- Activity [7]: Not Active
- Activity (PC-12 [8]): 88%
- Activity (PC-12 [9]): inactive
- Activity (PC-12 [10]): 12%
- Activity (PC-12 [11]): 51%
- Activity (PC-12 [12]): 30%
